# Laboratory results reported in paper PMC5982514 (Biochemistry, 2018).
# Columns and labels:
# Assay type in all cases: biochemical
# [1] = tested on: BTK, SYK, ABL, SRC, ALK, EGFR and FLT3; assay: Kinetic analysis across seven PTKs; conditions: for substrate activity for all kinases tested: panel screen and seven PTKs
# Method in brief: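 Kinetics on seven kinases. Final enzyme: 0.3 ng/μL ABL/BTK/SRC/SYK, 1.5 ng/μL FLT3, 2.7 ng/μL ALK/EGFR. Lys-modified peptides at 1–150 μM with 50 μM [γ-33P]ATP, 30 °C; spotted on P81 at 10/20/30 min. Michaelis–Menten fit, or kcat/Km from linear slope (≤75 μM); three runs (FLT3 two).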
# BTK (GST fusion) = BTK (GST fusion) (Homo sapiens, UniProt Q06187); assay: Michaelis-Menten kinetic analysis, BTK
# BTK (GST fusion), sequence (Q06187 whole entry, the tested form may be a part): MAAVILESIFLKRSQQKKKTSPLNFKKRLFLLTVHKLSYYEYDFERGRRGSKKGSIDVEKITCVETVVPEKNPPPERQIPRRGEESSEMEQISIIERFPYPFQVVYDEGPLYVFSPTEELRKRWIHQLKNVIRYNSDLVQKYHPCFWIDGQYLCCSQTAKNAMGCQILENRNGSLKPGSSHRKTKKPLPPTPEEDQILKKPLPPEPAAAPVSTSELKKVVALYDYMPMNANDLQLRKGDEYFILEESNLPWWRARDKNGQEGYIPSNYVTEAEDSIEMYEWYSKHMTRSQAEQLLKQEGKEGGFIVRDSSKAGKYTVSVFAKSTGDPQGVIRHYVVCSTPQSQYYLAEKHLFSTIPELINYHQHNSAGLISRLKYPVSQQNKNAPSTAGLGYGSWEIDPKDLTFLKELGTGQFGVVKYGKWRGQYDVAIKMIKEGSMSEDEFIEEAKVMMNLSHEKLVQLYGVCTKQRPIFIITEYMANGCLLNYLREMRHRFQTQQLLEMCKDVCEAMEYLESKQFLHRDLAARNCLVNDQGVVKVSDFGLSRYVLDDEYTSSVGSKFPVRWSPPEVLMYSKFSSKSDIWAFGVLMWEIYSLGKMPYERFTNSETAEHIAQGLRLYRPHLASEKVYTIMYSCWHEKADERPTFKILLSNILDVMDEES
# Method in brief: (§1)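 GST-fused kinases were expressed in HEK293T and purified on glutathione Sepharose, then used at 0.3 ng/μL. Peptides (Lys-substituted C-termini) were titrated from 1 to 150 μM with 50 μM [γ-33P]ATP (0.025 μCi/μL) in HEPES pH 7.5/NaCl/MgCl2/DTT/Tween 20 buffer at 30 °C. Aliquots at 10–30 min went onto P81 paper for phosphorimaging. kcat/Km came from a Michaelis–Menten fit or the linear slope (≤75 μM). Three experiments.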
# Src (GST fusion) = Src (GST fusion) (Homo sapiens, UniProt P12931); assay: Michaelis-Menten kinetic analysis, Src; conditions: consensus peptides of ref [15]
# Method in brief: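 GST-SRC from HEK293T, glutathione-Sepharose purified, 0.3 ng/μL final. Peptides with C-terminal Gly→Lys at 1–150 μM, in HEPES pH 7.5/NaCl/MgCl2/DTT/Tween 20 with 50 μM [γ-33P]ATP at 30 °C. Aliquots at 10, 20 and 30 min spotted on P81, H3PO4-washed, phosphorimaged. Initial rates fit to Michaelis–Menten, or kcat/Km from linear slope (≤75 μM); mean ± SEM of three experiments.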
# Abl = Abl (Homo sapiens, UniProt P00519); assay: Michaelis-Menten kinetic analysis, Abl; conditions: for catalytic parameters compared with consensus peptides: consensus peptides of ref [15]
# Abl, sequence (P00519 whole entry): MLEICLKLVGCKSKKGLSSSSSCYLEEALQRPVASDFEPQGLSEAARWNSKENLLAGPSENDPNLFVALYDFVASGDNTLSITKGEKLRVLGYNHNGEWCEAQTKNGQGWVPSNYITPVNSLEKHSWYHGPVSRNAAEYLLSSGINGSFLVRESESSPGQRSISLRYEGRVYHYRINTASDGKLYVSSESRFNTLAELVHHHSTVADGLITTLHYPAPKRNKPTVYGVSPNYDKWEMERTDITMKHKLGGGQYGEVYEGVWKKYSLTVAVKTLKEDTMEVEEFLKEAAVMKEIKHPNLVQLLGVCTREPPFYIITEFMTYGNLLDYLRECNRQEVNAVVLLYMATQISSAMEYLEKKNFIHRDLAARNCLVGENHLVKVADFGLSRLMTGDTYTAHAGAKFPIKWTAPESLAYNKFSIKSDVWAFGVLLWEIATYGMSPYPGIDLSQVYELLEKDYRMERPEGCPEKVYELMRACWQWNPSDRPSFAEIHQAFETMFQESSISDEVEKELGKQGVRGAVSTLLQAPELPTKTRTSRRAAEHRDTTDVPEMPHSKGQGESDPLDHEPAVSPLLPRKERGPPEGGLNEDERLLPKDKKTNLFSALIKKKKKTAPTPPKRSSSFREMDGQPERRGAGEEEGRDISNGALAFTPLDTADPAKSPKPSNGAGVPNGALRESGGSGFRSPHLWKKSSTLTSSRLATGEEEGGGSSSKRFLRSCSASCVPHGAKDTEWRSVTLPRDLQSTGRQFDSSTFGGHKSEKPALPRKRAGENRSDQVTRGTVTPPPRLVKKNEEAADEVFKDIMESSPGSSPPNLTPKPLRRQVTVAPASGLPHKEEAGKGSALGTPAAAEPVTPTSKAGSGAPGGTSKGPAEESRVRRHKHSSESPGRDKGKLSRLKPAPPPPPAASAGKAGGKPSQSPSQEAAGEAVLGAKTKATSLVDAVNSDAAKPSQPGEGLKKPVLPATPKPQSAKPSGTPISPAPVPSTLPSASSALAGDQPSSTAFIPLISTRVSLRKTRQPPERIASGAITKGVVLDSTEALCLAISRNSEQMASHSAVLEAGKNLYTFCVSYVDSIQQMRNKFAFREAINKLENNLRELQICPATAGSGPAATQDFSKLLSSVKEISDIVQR
# ALK (His6-ALK^1090–1416) = ALK (His6-ALK^1090–1416) (Homo sapiens, UniProt Q9UM73); assay: Michaelis-Menten kinetic analysis, ALK; conditions: kcat/Km of peptide 2 over peptide 5, mean±sem, three experiments
# ALK (His6-ALK^1090–1416), sequence (Q9UM73 1090-1416): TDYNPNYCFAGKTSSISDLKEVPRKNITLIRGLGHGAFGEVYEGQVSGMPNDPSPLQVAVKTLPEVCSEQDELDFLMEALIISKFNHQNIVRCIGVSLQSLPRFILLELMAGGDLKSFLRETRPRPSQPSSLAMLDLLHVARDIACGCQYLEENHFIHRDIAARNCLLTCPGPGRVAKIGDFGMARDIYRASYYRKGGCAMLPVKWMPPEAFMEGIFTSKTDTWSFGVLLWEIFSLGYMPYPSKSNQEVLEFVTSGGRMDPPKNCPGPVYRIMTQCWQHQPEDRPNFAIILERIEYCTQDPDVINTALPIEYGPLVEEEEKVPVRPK
# Method in brief: (§2)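 His6-tagged intracellular kinase domains were expressed and purified from Sf9 cells and used at 2.7 ng/μL final. Peptides were varied over 1–150 μM with 50 μM [γ-33P]ATP (0.025 μCi/μL) in pH 7.5 HEPES buffer containing 10 mM MgCl2 at 30 °C. Aliquots taken at 10, 20 and 30 min were captured on P81 paper, washed in 75 mM H3PO4 and phosphorimaged. Rates were fitted to Michaelis–Menten, or kcat/Km was taken from the linear slope (≤75 μM). Three experiments.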
# FLT3 (GST-FLT3^564–993) = target: T1, FLT3 (GST-FLT3^564–993) (Homo sapiens, UniProt P36888); assay: Michaelis-Menten kinetic analysis, FLT3; conditions: kcat/Km of peptide 2 over peptide 5, mean±sem, two experiments
# T1 sequence (P36888 564-993): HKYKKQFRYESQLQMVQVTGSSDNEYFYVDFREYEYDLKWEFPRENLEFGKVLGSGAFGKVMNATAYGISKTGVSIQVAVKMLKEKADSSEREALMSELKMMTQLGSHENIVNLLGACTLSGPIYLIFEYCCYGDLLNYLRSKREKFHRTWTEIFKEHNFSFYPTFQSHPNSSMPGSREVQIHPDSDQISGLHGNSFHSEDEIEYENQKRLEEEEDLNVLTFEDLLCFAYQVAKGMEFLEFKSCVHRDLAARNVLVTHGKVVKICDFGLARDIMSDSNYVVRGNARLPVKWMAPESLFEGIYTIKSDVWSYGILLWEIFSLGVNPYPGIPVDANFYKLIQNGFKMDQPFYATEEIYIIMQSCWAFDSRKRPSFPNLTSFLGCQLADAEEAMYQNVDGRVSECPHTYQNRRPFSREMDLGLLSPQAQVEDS
# Method in brief: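 GST-FLT3 (residues 564–993) was expressed in HEK293T, glutathione-purified and used at 1.5 ng/μL. Peptides at 1–150 μM were reacted with 50 μM [γ-33P]ATP (0.025 μCi/μL) in 50 mM HEPES pH 7.5, 10 mM MgCl2, 1 mM DTT at 30 °C. Timepoints at 10, 20 and 30 min were spotted on P81 paper and phosphorimaged. Initial rates were fitted to Michaelis–Menten, or kcat/Km was derived from the slope up to 75 μM. Two experiments.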
# EGFR (His6-EGFR^672–998) = EGFR (His6-EGFR^672–998) (Homo sapiens, UniProt P00533); assay: Michaelis-Menten kinetic analysis, EGFR
# Method in brief: as §2
# Syk (GST fusion) = Syk (GST fusion) (Homo sapiens, UniProt P43405); assay: Michaelis-Menten kinetic analysis, Syk; conditions: kcat/Km of peptide 2 over peptide 5, mean±sem, three experiments
# Method in brief: as §1
# [2] = kcat/Km of peptide 2 over peptide 5, mean±sem, three experiments
kinase preference between peptides 2 and 5 (BTK (GST fusion); specificity constant),kinase preference between peptides 2 and 5 (Abl; specificity constant),Sequence,"preference of NRTKs ([1]; NRTKs among the kinases examined, peptide 5 vs peptide 2)",substrate activity for all kinases tested [1],catalytic parameters compared with consensus peptides (Src (GST fusion)),catalytic parameters compared with consensus peptides (Abl),2/5 kcat/Km ratio (ALK (His6-ALK^1090–1416)),2/5 kcat/Km ratio (FLT3 (GST-FLT3^564–993)),"preference of RTKs ([1]; RTKs among the kinases examined, generally, peptide 2 vs peptide 5)",2/5 kcat/Km ratio (BTK (GST fusion); [2]),2/5 kcat/Km ratio (EGFR (His6-EGFR^672–998); [2]),kinase preference between peptides 2 and 5 (EGFR (His6-EGFR^672–998); specificity constant),2/5 kcat/Km ratio (Syk (GST fusion)),2/5 kcat/Km ratio (Abl; [2])
more substantial preference,more substantial preference,DEAIYATVA [Peptide 5],the reverse preference was seen for NRTKs,successful substrates for all kinases tested,rivaled those determined with consensus peptides,rivaled those determined with consensus peptides,–,–,–,–,–,–,–,–
–,–,EDPIYVTLE [Peptide 2],–,successful substrates for all kinases tested,rivaled those determined with consensus peptides,rivaled those determined with consensus peptides,1.23 ± 0.02,1.43 ± 0.07,generally preferred over peptide 5 for RTKs,0.31 ± 0.01,5.8 ± 0.2,more substantial preference,1.8 ± 0.2,0.13 ± 0.01
